Assay results collected from several papers.
Protocols differ between the studies behind these lines.
Cell line: MDA-MB-231
Read-out: cell growth or viability

| SMILES | method | time | notes | IC50 [µM] |
| --- | --- | --- | --- | --- |
| C=CC1=C(C)c2cc3[nH]c(cc4nc(cc5[nH]c(cc1n2)c(C)c5CCC(=O)O)C(CCC(=O)O)=C4C)c(C)c3C=C |  | 4 h | dark | > 100 |
| CCn1c(-c2nnc(NC(=O)c3cc4c([nH]c5ccccc54)c(-c4cc(OC)c(OC)c(OC)c4)n3)s2)cc2ccccc21 | MTT | 72 h |  | 8.66 |
| CCN1CCN(Cc2ccc(Nc3ncc(F)c(-c4cc(F)c5nc(C)n(C(C)C)c5c4)n3)nc2)CC1 | CCK-8 |  |  | 1.67 |
| Fc1ccc(-c2nc3ccccc3n2Cc2ccccc2)cc1 | MTT |  |  | 34.6 |
| CC(=O)O[C@@]12CO[C@@H]1C[C@H](O)[C@@]1(C)C(=O)[C@H](O)C3=C(C)[C@@H](OC(=O)[C@H](O)[C@@H](NC(=O)OC(C)(C)C)c4ccccc4)C[C@@](O)([C@@H](OC(=O)c4ccccc4)[C@H]21)C3(C)C | ATP luminescence | 72 h |  | 0.0022 |
| FC(F)(F)c1cccc(Nc2ncnc3ccc(Nc4ccccc4)cc23)c1 | MTT | 24 h |  | 15.5 |
| CC(C)C[C@H](NC(=O)[C@H](Cc1ccccc1)NC(=O)c1cnccn1)B(O)O | ATP luminescence |  |  | 0.013 |
| Cc1nc(Nc2ncc(C(=O)Nc3c(C)cccc3Cl)s2)cc(N2CCN(CCO)CC2)n1 | MTT | 24 h |  | 25 |
| COc1c(C)c(OC)c2c(c1C)OC(c1ccccc1)CC2=O (stereo not drawn) | SRB | 72 h |  | > 50 |
| CC(C)[C@H](N)c1nc2cc(-c3ccncc3F)sc2c(=O)[nH]1 | MTT |  |  | 1.19 |
| FC(F)(F)c1cccc(Nc2ncnc3ccc(-c4ccc5c(c4)OCO5)cc23)c1 | MTT | 24 h |  | 7.24 |
| C[C@@H]1C[C@@H](c2cccc(Cl)c2)c2c(cc3ccccn23)C(=O)O1 (racemic) | resazurin | 72 h |  | > 100 |
| CCOc1ccc(-c2nc3ccccc3n2Cc2ccccc2)cc1 | MTT |  |  | 21.1 |
| Nc1ccn([C@@H]2O[C@H](CO)[C@@H](O)C2(F)F)c(=O)n1 | resazurin | 72 h |  | 4.5 |
| C[C@@H]1C[C@H](c2ccc(Br)cc2)c2c(cc3ccccn23)C(=O)O1 (racemic) | resazurin | 72 h |  | 16.7 |
| COc1cc(/C=C2\SC(=O)NC2=O)ccc1OCc1ccc(Cl)cc1Cl | MTT | 48 h |  | 25.6 |
| CCn1c(-c2nnc(NC(=O)c3cc4c([nH]c5ccccc54)c(-c4ccc(OC)cc4)n3)s2)cc2ccccc21 | MTT | 72 h |  | 9.39 |
| C=CCNC1=C2C[C@@H](C)C[C@H](OC)[C@H](O)[C@@H](C)/C=C(\C)[C@H](OC(N)=O)[C@@H](OC)/C=C\C=C(/C)C(=O)NC(=CC1=O)C2=O | MTT |  |  | 0.338 |
| COc1ccc(Br)cc1/C=C/C(=O)c1ccc(NC(C)=O)cc1 | MTT | 48 h |  | 3 |
| Cc1ccc2nc(-c3ccc(Cl)cc3)n(Cc3ccccc3)c2c1 | MTT |  |  | 2.39 |
| O=C(CSc1nc2ccc(N=Cc3ccc(Sc4nnnn4-c4ccccc4)o3)cc2s1)N1CCOCC1 | MTT | 72 h |  | 48.6 |
| C=CCn1c(-c2ccc([N+](=O)[O-])cc2)nc2ccccc21 | MTT |  |  | 43.9 |
| O=C(Nc1nnc(-c2cc3ccccc3[nH]2)s1)c1cc2c([nH]c3ccccc32)c(-c2ccccc2)n1 | MTT | 72 h |  | 3.94 |
| FC(F)(F)c1cccc(Nc2ncnc3ccc(NCc4ccccc4)cc23)c1 | MTT | 24 h |  | 12.6 |

| SMILES | method | time | notes | IC50 [µM] |
| --- | --- | --- | --- | --- |
| COc1cccc2c1C(=O)c1c(O)c3c(c(O)c1C2=O)C[C@@](O)(C(=O)CO)C[C@@H]3O[C@H]1C[C@H](N)[C@H](O)[C@H](C)O1 | MTT |  |  | 6.75 |
| CC(C)CCC[C@@H](C)[C@H]1CC[C@H]2[C@@H]3CC=C4C[C@@H](O)CC[C@]4(C)[C@H]3CC[C@]12C | resazurin | 72 h |  | > 30 |
| O=C(C=C[c-]1cccc1)c1sccc1Br.[Fe+2].c1cc[cH-]c1 | MTT | 72 h |  | 6.59 |
| CCOc1ccc(-c2nc3ccccc3[nH]2)cc1 | MTT | 48 h |  | > 100 |
| O=C(c1cc(Cc2n[nH]c(=O)c3ccccc23)ccc1F)N1CCN(C(=O)C2CC2)CC1 | MTT | 48 h |  | 246 |
| COc1ccc(-c2nc3ccccc3[nH]2)cc1O | MTT | 48 h |  | 88.1 |
| C[C@H]1O[C@@H](n2cc(F)c(=O)[nH]c2=O)[C@H](O)[C@@H]1O | CCK-8 | 48 h |  | > 50 |
| Oc1ccccc1-c1nc2ccccc2[nH]1 | MTT | 48 h |  | 35.9 |
| FC(F)(F)c1cccc(Nc2ncnc3ccc(-c4ccsc4)cc23)c1 | MTT | 24 h |  | 2.96 |
| C[C@@H]1C[C@H](c2cccc(F)c2)c2c(cc3ccccn23)C(=O)O1 (racemic) | resazurin | 72 h |  | 79.5 |
| COc1ccc(-c2ccc3ncnc(Nc4cccc(C(F)(F)F)c4)c3c2)cc1 | MTT | 24 h |  | 6.39 |
| COc1ccc(/C=C/C(=O)c2cc(Br)ccc(=O)c2O)cc1 | MTT | 48 h |  | 5.5 |
| O=C1CCC2(Oc3cccc4cccc(c34)O2)c2c(O)ccc(O)c21 | resazurin | 72 h |  | > 25 |
| Oc1cccc(Nc2ccc3ncnc(Nc4cccc(C(F)(F)F)c4)c3c2)c1 | MTT | 24 h |  | 3.34 |
| Clc1ccc(-c2nc3ccccc3[nH]2)cc1Cl | MTT | 48 h |  | 9.83 |
| O=Cc1ccc(-c2ccc3ncnc(Nc4cccc(C(F)(F)F)c4)c3c2)cc1 | MTT | 24 h |  | 8.67 |
| C[C@H]1[C@@H](O)O[C@@H]2O[C@@]3(C)CC[C@H]4[C@H](C)CC[C@@H]1[C@@]24OO3 | CCK-8 | 48 h |  | > 50 |
| COc1cc([C@@H]2C[C@@H](C)OC(=O)c3cc4ccccn4c32)cc(OC)c1OC (racemic) | resazurin | 72 h |  | > 100 |
| Cc1cc(NS(=O)(=O)c2ccc(NC(=O)COc3ccc(C(C)(C)c4ccccc4)cc3)cc2)nc(C)n1 | MTT | 72 h |  | 38.9 |
| COc1ccc(-c2nc(C(=O)Nc3nnc(-c4cc5ccccc5[nH]4)s3)cc3c2[nH]c2ccccc23)cc1 | MTT | 72 h |  | 3.28 |
| COc1cc(OC)cc([C@H]2C[C@@H](C)OC(=O)c3cc4ccccn4c32)c1 (racemic) | resazurin | 72 h |  | 20.5 |
| CC(=O)OC[C@H]1O[C@@H]([S-])[C@H](OC(C)=O)[C@@H](OC(C)=O)[C@@H]1OC(C)=O.CCP(CC)CC.[Au+] | resazurin |  |  | 1.58 |
| CC(=O)Nc1nc(C)c(-c2csc(Nc3ccccc3)n2)s1 | MTT | 48 h |  | 12.2 |
| COc1cccc([C@@H]2C[C@@H](C)OC(=O)c3cc4ccccn4c32)c1 (racemic) | resazurin | 72 h |  | 53 |
